GPR7 antagonist – antagonists of human GPR7 (neuropeptides B/W receptor 1); P48145; actives 1.1% (n = 290,000); inhibition, % at 4.4 µM; GPR7-expressing cells, fluorescence antagonist assay; in the data active means inhibition above about 16%, passing the limit was not always enough;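 further: cells stimulated with the agonist NPW; 0% = agonist with vehicle and 100% = vehicle without agonist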
Target sequence (P48145 whole entry, looked up): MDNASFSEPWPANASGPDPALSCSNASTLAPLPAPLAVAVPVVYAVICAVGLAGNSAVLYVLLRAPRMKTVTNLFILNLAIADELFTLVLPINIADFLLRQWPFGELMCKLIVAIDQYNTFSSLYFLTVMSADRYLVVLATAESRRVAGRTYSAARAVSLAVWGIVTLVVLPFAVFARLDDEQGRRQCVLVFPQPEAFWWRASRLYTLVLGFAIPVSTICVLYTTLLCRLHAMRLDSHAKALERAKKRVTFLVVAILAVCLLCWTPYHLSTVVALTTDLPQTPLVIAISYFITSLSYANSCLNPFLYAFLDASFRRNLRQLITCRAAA
GalR3 antagonist – blocks the human galanin receptor 3. HEK293 GalR3-CNG cAMP membrane potential fluorescence; galR3 body fused to GalR1 C-terminus. inhibition, % at 3 µM. O60755. actives 0.44% (n = 360,000);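 active means inhibition above the screen-wide average plus 3 SD, cut at about 13% in these data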;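 further: forskolin and galanin both at EC90 stimulate the cells; cAMP rise reported by CNG channel membrane potential dye signal; 0% = forskolin plus galanin with DMSO and 100% = forskolin alone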
Target sequence (O60755 1-299 limits assumed): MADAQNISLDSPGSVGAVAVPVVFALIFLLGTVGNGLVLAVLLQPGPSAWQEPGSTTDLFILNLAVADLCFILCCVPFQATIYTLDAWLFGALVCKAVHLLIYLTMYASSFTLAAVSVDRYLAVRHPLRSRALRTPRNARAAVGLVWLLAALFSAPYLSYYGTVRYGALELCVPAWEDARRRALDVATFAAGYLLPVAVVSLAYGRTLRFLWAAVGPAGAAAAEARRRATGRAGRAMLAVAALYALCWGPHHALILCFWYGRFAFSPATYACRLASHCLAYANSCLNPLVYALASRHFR
OX1R antag-1 – blocks the human orexin 1 receptor; CHO/OX1R cells, Fluo-8 calcium fluorescence, orexin A; inhibition, % at 5 µM; actives 0.43% (n = 330,000);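 active means inhibition above its plate's threshold, mean inhibition of all tested compounds on the plate plus 3 SD, cut at about 37% in these data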;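 further: 0% = orexin A challenge wells and 100% = SB-334867-A antagonist wells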
CHO parental Ca – counter-screen for OX1R antagonists: effect in parental CHO cells | parental CHO-K1, ATP-induced calcium, Fluo-8 fluorescence | inhibition, % at 5.6 µM | actives 0.63% (n = 330,000) | AID 463079;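 active means inhibition above that plate's mean sample inhibition plus 3 SD, cut at about 26% in these data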;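 further: 0% = ATP-challenged DMSO wells and 100% = DMSO wells without ATP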
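Test system: untransfected parental CHO cell line. Compound: one dose, 5.6 µM nominal. Detection: intracellular calcium via Fluo-8 no-wash fluorescent dye. Measure: % inhibition. Benchmarks: ATP-challenged DMSO wells low, unchallenged DMSO wells high.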
OX1R antag-2 – blocks the human orexin 1 receptor; OX1R-expressing cells, FRET antagonist read-out; inhibition, % at 6.6 µM; actives 1.8% (n = 330,000); AID 485270; in the data active means inhibition mostly above about 38%, no sharp cut-off; inactive means mostly below about 40%;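 further: 0% = agonist challenge alone and 100% = reference antagonist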
* hit, by the source's call. An excerpt weighted towards active compounds, which were near 3.1% of everything screened.

How did CCOc1cc(CNCCSc2nnnn2C)cc(Br)c1OCc1ccccc1 do in these assays?
GPR7 antagonist: 7; GalR3 antagonist: -3; OX1R antag-1: 51*; CHO parental Ca: 66*; OX1R antag-2: 11

What do the screens show for `CCOCCCNCC(=O)NCC1CCCCC1`?
GPR7 antagonist: 3; GalR3 antagonist: -4; OX1R antag-1: -1; CHO parental Ca: 0; OX1R antag-2: 3

Results for CC(=O)Nc1ccc(NC2=CC(=O)c3ccccc3C2=O)cc1 ?
GPR7 antagonist: -2; GalR3 antagonist: -10; OX1R antag-1: -21; CHO parental Ca: -9; OX1R antag-2: 25

Results for O=S1(=O)CC(N2CCN(CC3CC3)CC2)CN1Cc1ccccc1 (stereo not drawn) ?
GalR3 antagonist: -5

How did CC(=O)c1ccc(N2CCN(c3ccccc3O)CC2)c([N+](=O)[O-])c1 do in these assays?
GPR7 antagonist: 10; GalR3 antagonist: -11; OX1R antag-1: 63*; CHO parental Ca: 44*; OX1R antag-2: 79*

What do the screens show for `COC(=O)N(C)C[C@H]1OCc2cnnn2CCCC(=O)N([C@@H](C)CO)C[C@H]1C`?
GalR3 antagonist: -3

Results for CN(C)C1(CN=Cc2cc(Cl)cc([N+](=O)[O-])c2O)CCCCC1 ?
GPR7 antagonist: -9; GalR3 antagonist: -10; OX1R antag-1: -12; CHO parental Ca: -8; OX1R antag-2: 43*

How did COc1cc(CNn2c(C)n[nH]c2=S)cc(Cl)c1OCc1ccc(F)cc1 do in these assays?
GPR7 antagonist: 5; GalR3 antagonist: -8; OX1R antag-1: 45*; CHO parental Ca: 35*; OX1R antag-2: 16

What do the screens show for `CCCCCCCCC(=O)NNC(=O)c1c(O)c2ccccc2n(CCC)c1=O`?
GPR7 antagonist: 1; GalR3 antagonist: -5; OX1R antag-1: -13; CHO parental Ca: 34*; OX1R antag-2: 16

Results for CC(=O)N(C1=C(O)c2ccccc2C(=O)C1=O)C1CCCCC1 ?
GPR7 antagonist: -5; GalR3 antagonist: -7; OX1R antag-1: -6; CHO parental Ca: -10; OX1R antag-2: 36*

How did CC(C)n1c2ccccc2c2nnc(SCC(=O)OCN3C(=O)c4ccccc4C3=O)nc21 do in these assays?
GPR7 antagonist: -9; GalR3 antagonist: -2; OX1R antag-1: -1; CHO parental Ca: -17; OX1R antag-2: 50*

Results for COc1cc(N2N=C(c3ccccc3)CC2c2ccccc2)c(C=O)cc1C=O (stereo not drawn) ?
GPR7 antagonist: -4; GalR3 antagonist: -8; OX1R antag-1: -19; CHO parental Ca: -12; OX1R antag-2: 5

Results for NC(=O)c1ccc(SCC(=O)OCC(=O)NC2CCCCCCC2)c([N+](=O)[O-])c1 ?
GalR3 antagonist: -3; OX1R antag-1: -17; CHO parental Ca: -17; OX1R antag-2: 30*

What do the screens show for `O=C(Nc1ccccc1NS(=O)(=O)c1ccc(F)cc1)C1CCCC1`?
GPR7 antagonist: -7; GalR3 antagonist: 9; OX1R antag-1: 2; CHO parental Ca: -16; OX1R antag-2: 63*

Results for CC(C)OC(=O)NCCOC(=O)Nc1ccc(Cl)c(Cl)c1 ?
GPR7 antagonist: 2; GalR3 antagonist: -3; OX1R antag-1: 40; CHO parental Ca: 50*; OX1R antag-2: 38

What do the screens show for `O=C(O)CC(Sc1ccc(Cl)cc1)C(=O)Nc1ccccc1` (stereo not drawn)?
GalR3 antagonist: -9

What do the screens show for `Cc1cc(C(C)(C)C)ccc1OCCCCN1CCCC1`?
GPR7 antagonist: -2; GalR3 antagonist: 3; OX1R antag-1: -14; CHO parental Ca: -3; OX1R antag-2: -13

What do the screens show for `CCOC(=O)C1(Cc2cccc(F)c2)CCN(C(=O)c2cnc(C)cn2)CC1`?
GPR7 antagonist: 0; GalR3 antagonist: -3; OX1R antag-1: -10; CHO parental Ca: -11; OX1R antag-2: 12

How did CCCCOc1ccc(S(=O)(=O)Nc2cccnc2)cc1 do in these assays?
GPR7 antagonist: -15; GalR3 antagonist: -14; OX1R antag-1: 7; CHO parental Ca: 39*; OX1R antag-2: 15

What do the screens show for `Nc1cc(S(=O)(=O)C(F)(F)F)ccc1C(=O)O`?
GPR7 antagonist: -13; GalR3 antagonist: 1; OX1R antag-1: 1; CHO parental Ca: 1; OX1R antag-2: 7

What do the screens show for `COc1ccc(CC(=O)Nc2cc(S(=O)(=O)N3CCOCC3)ccc2N2CCCC2)cc1`?
GalR3 antagonist: -6

How did COc1ccc(C(CCNCc2ccccc2)c2ccc(F)cc2)cc1 (stereo not drawn) do in these assays?
GPR7 antagonist: 24; GalR3 antagonist: -6; OX1R antag-1: -39; CHO parental Ca: -17; OX1R antag-2: 2

What do the screens show for `COc1ccc(NC(=O)CN2C(=O)NC(C)(Cc3ccc(OC)c(OC)c3)C2=O)cc1` (stereo not drawn)?
GalR3 antagonist: -6

What do the screens show for `FC(F)(F)c1cc(-c2ccccc2)nc2ncnn12`?
GPR7 antagonist: -13; GalR3 antagonist: -1; OX1R antag-1: -5; CHO parental Ca: -10; OX1R antag-2: 17

What do the screens show for `CC(NC(=O)c1ccco1)C(=O)N1CCN(c2cccc(Cl)c2)CC1` (stereo not drawn)?
GalR3 antagonist: -3; OX1R antag-1: -14; CHO parental Ca: -7; OX1R antag-2: 3

How did CCN(CC)CCOCCn1c(C)ccc1C do in these assays?
GalR3 antagonist: -4

How did COc1ccccc1CN1CC(C(=O)NCCn2ccc(C)n2)CCC1=O (stereo not drawn) do in these assays?
GPR7 antagonist: 9; GalR3 antagonist: 3; OX1R antag-1: 7; CHO parental Ca: -6; OX1R antag-2: -1

How did CC(CC(=O)Nc1ccc(C(N)=O)cc1)c1ccccc1 (stereo not drawn) do in these assays?
GPR7 antagonist: -3; GalR3 antagonist: -3; OX1R antag-1: -7; CHO parental Ca: -6; OX1R antag-2: 7

How did CCN1C(=O)[C@H]2[C@@H](c3ccc(-c4cccc(Cl)c4)c(OC)c3)N3CCC[C@@]3(C(=O)OC)[C@H]2C1=O do in these assays?
GalR3 antagonist: 1; OX1R antag-1: -8; CHO parental Ca: -16; OX1R antag-2: 11

What do the screens show for `c1ccc2c(c1)oc1c(Nc3ccc4c(c3)OCCO4)ncnc12`?
GPR7 antagonist: -4; GalR3 antagonist: -6; OX1R antag-1: -3; CHO parental Ca: -33; OX1R antag-2: 72*

How did CN(C(=O)COC(=O)c1ccccc1NCc1ccco1)c1c(N)n(Cc2ccccc2)c(=O)[nH]c1=O do in these assays?
GalR3 antagonist: -2; OX1R antag-1: -10; CHO parental Ca: -18; OX1R antag-2: 64*

How did Nc1c(O)cccc1C(=O)O do in these assays?
OX1R antag-1: 4; CHO parental Ca: 1; OX1R antag-2: 61*

What do the screens show for `CCc1ccc(OCC(=O)NNC(=O)CNC(=O)c2ccc(Br)o2)cc1`?
GalR3 antagonist: 3; OX1R antag-1: -9; CHO parental Ca: -8; OX1R antag-2: -2

What do the screens show for `Cc1cc2occ(CC(=O)N(C)CC(=O)Nc3ccccc3Br)c2cc1C`?
GalR3 antagonist: -3; OX1R antag-1: 5; CHO parental Ca: -16; OX1R antag-2: 68*

How did COC(=O)C1=CC(=O)N2CCN=C2S1 do in these assays?
GalR3 antagonist: -5

Results for Cc1ccccc1Nc1nn2c(=O)c3ccccc3nc2s1 ?
GPR7 antagonist: -5; GalR3 antagonist: -5; OX1R antag-1: -28; CHO parental Ca: -18; OX1R antag-2: 31
